Experimental data: ChEMBL document CHEMBL2346608, “New annelated thieno[2,3-e][1,2,3]triazolo[1,5-a]pyrimidines, with potent anticancer activity, designed through VLAK protocol” (2013)

Tests used:
Type in all cases: functional
[1] = system: IGROV-1; assay: Antiproliferative activity against human IGROV1 cells after 48 hrs by sulforhodamine B assay; conditions: IGROV-1, 48 h; for TGI: read-out: pTGI (converted)
In short: (§1)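 Cells grown in RPMI 1640 with 5% FBS and 2 mM L-glutamine, plated at 5000–40,000 cells/well and preincubated 24 h at 37 °C, 5% CO2. Five drug concentrations (10-fold or ½-log dilutions from DMSO stocks) applied for 48 h. TCA-fixed (final 10% adherent, 16% suspension), SRB-stained, A515 read. Growth versus time-zero and control wells gave GI50, TGI, LC50.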

[2] = system: SR; assay: Antiproliferative activity against human SR cells after 48 hrs by sulforhodamine B assay; conditions: for TGI: read-out: pTGI (converted)
In short: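 Cells in RPMI 1640 with 5% FBS and 2 mM L-glutamine were seeded at 5000–40,000/well according to doubling time and preincubated 24 h at 37 °C in 5% CO2. Time-zero plates were TCA-fixed when drug was added. Five 10-fold or ½-log dilutions from DMSO stocks were added for 48 h. After SRB staining, A515 was read and GI50 derived from [(Ti−Tz)/(C−Tz)]×100 = 50.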

[3] = system: BT-549; assay: Antiproliferative activity against human BT549 cells after 48 hrs by sulforhodamine B assay; conditions: BT-549, 48 h; in short: as §1

Compound | GI50 [1] [µM] | LC50 [1] [µM] | TGI [1] [µM] | GI50 [2] [µM] | LC50 (50% lethal concentration) [2] [µM] | TGI [2] [µM] | GI50 [3] [µM] | CC50 ([3]; read-out: pLC50 (the source's name) (converted)) [µM] | TGI ([3]; read-out: pTGI (converted)) [µM]
O=C(CCCn1c(=O)c2sc3ncccc3c2n2nnc(-c3ccccc3)c12)NCCc1c[nH]cn1 | 9.55 | 75.9 | 27.5 | 2.51 | > 100 | 6.17 | – | – | –
CN1CCN(CCCn2c(=O)c3sc4ncccc4c3n3nnc(-c4ccccc4)c23)CC1 | 5.89 | 32.4 | 13.8 | 1.1 | 12 | 2.57 | – | – | –
O=C(CCCn1c(=O)c2sc3ccccc3c2n2nnc(-c3ccccc3)c12)NCCc1c[nH]cn1 | – | – | – | – | – | – | 17.4 | > 100 | 41.7
